Data taken from ChEMBL document CHEMBL2434966, “Novel N-4-piperazinyl-ciprofloxacin-chalcone hybrids: synthesis, physicochemical properties, anticancer and topoisomerase I and II inhibitory activity” (Eur J Med Chem, 2013).
In brackets after ≈: the same amount, converted by molar mass.

Legend:
[1] = tested on: 786-0; assay: Growth inhibition of human 786-0 cells assessed as cell growth at 10^-5 M after 48 hrs by sulforhodamine B assay; format: functional; settings: 786-0, 48 h, read-out: Activity
In short: (§1)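 NCI 60-cell-line primary screen. Single concentration of 10^-5 M, 48 h incubation. End point by sulforhodamine B protein staining read spectrophotometrically. Reported as percent growth of treated cells relative to untreated control cells.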

[2] = tested on: T47D; assay: Growth inhibition of human T47D cells after 48 hrs by sulforhodamine B assay; format: functional
In short: (§2)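 NCI 60-cell panel, five concentrations (10-fold dilutions, 0.01–100 µM), 48 h continuous exposure; SRB protein stain read spectrophotometrically. Percent growth from time-zero, untreated-control and treated absorbances. GI50 is the concentration giving 50% lower net protein increase than control. Values beyond the tested range are reported as more or less than the highest or lowest concentration.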

[3] = tested on: HT-29; assay: Growth inhibition of human HT-29 cells after 48 hrs by sulforhodamine B assay; format: functional; settings: HT-29, 48 h; for CC50: read-out: LC50 (the source's name)
In short: (§3)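 NCI 60-panel five-dose test at 10-fold dilutions, 10^-4 to 10^-8 M, with 48 h continuous exposure and SRB protein read-out. Percent growth derived from time-zero, untreated-control and treated absorbances. GI50 is the concentration where [(Ti-Tz)/(C-Tz)]×100 = 50. TGI is taken at Ti = Tz. LC50 is taken at [(Ti-Tz)/Tz]×100 = -50.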

[4] = tested on: A498; assay: Growth inhibition of human A498 cells assessed as cell growth at 10^-5 M after 48 hrs by sulforhodamine B assay; format: functional; settings: A498, 48 h, read-out: Activity; in short: as §1
[5] = tested on: IGROV-1; assay: Growth inhibition of human IGROV1 cells assessed as cell growth at 10^-5 M after 48 hrs by sulforhodamine B assay; format: functional; settings: IGROV-1, 48 h, read-out: Activity; in short: as §1
[6] = tested on: ACHN; assay: Growth inhibition of human ACHN cells after 48 hrs by sulforhodamine B assay; format: functional; settings: for CC50: read-out: LC50 (the source's name); in short: as §3
[7] = tested on: SK-MEL-28; assay: Growth inhibition of human SK-MEL-28 cells after 48 hrs by sulforhodamine B assay; format: functional; settings: SK-MEL-28, 48 h; for CC50: read-out: LC50 (the source's name)
In short: (§4)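 NCI five-dose screen on the full 60-cell-line panel. Cells were given 10-fold dilutions from 10^-4 to 10^-8 M with continuous 48 h exposure, and growth was read by SRB staining. Percent growth was taken from time-zero, control and treated absorbances. GI50, TGI and LC50 were then derived, the GI50 being the concentration that gives a 50% lower net protein increase than control.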

[8] = tested on: DU-145; assay: Growth inhibition of human DU145 cells after 48 hrs by sulforhodamine B assay; format: functional; settings: DU-145, 48 h; in short: as §3
[9] = tested on: KM12; assay: Growth inhibition of human KM12 cells assessed as cell growth at 10^-5 M after 48 hrs by sulforhodamine B assay; format: functional; settings: KM12, 48 h, read-out: Activity; in short: as §1
[10] = tested on: NCI-H23; assay: Growth inhibition of human NCI-H23 cells after 48 hrs by sulforhodamine B assay; format: functional; settings: NCI-H23, 48 h; for CC50: read-out: LC50 (the source's name); in short: as §4
[11] = tested on: HOP-92; assay: Growth inhibition of human HOP92 cells assessed as cell growth at 10^-5 M after 48 hrs by sulforhodamine B assay; format: functional; settings: HOP-92, 48 h, read-out: Activity; in short: as §1
[12] = tested on: OVCAR-8; assay: Growth inhibition of human OVCAR8 cells after 48 hrs by sulforhodamine B assay; format: functional; settings: OVCAR-8, 48 h; for CC50: read-out: LC50 (the source's name); in short: as §4
[13] = tested on: SNB-19; assay: Growth inhibition of human SNB19 cells after 48 hrs by sulforhodamine B assay; format: functional; settings: SNB-19, 48 h; in short: as §2
[14] = tested on: NCI-H460; assay: Growth inhibition of human NCI-H460 cells assessed as cell growth at 10^-5 M after 48 hrs by sulforhodamine B assay; format: functional; settings: NCI-H460, 48 h, read-out: Activity
In short: (§5)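 NCI 60-cell-line primary one-dose screen. Cells were exposed to a single 10^-5 M concentration for 48 h. The end point was sulforhodamine B protein staining, read spectrophotometrically. Results are reported as percent growth of treated cells relative to untreated control cells.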

[15] = tested on: HL-60(TB); assay: Growth inhibition of human HL-60(TB) cells assessed as cell growth at 10^-5 M after 48 hrs by sulforhodamine B assay; format: functional; settings: HL-60, 48 h, read-out: Activity
In short: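 NCI one-dose primary screen: compound added once at 10^-5 M, cultures incubated 48 h, end point by SRB protein-binding dye. Result given as percent growth of treated cells relative to untreated control cells, measured spectrophotometrically.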

[16] = Aqueous solubility of the compound at pH 6.9 by UV spectroscopic analysis; format: physicochemical; settings: aqueous solution
In short: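 Excess solid (10 mg) shaken in buffer at pH 6.9 or 7.8, 37 °C. The filtrate was diluted into the linear calibration range and dissolved drug measured by UV absorbance at λmax 272 nm. Values are the average of at least three agreeing independent measurements.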

[17] = tested on: ACHN; assay: Growth inhibition of human ACHN cells assessed as cell growth at 10^-5 M after 48 hrs by sulforhodamine B assay; format: functional; settings: read-out: Activity; in short: as §1
[18] = Growth inhibition of human Hs 578T cells after 48 hrs by sulforhodamine B assay; format: functional; settings: for CC50: read-out: LC50 (the source's name); in short: as §3
[19] = tested on: MOLT-4; assay: Growth inhibition of human MOLT4 cells assessed as cell growth at 10^-5 M after 48 hrs by sulforhodamine B assay; format: functional; settings: MOLT-4, 48 h, read-out: Activity; in short: as §5
[20] = tested on: SW-620; assay: Growth inhibition of human SW620 cells assessed as cell growth at 10^-5 M after 48 hrs by sulforhodamine B assay; format: functional; settings: SW-620, 48 h, read-out: Activity
In short: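 NCI primary one-dose screen: single concentration of 10^-5 M added to culture, 48 h incubation, SRB protein-dye endpoint. Percent growth of treated cells measured spectrophotometrically against untreated controls.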

[21] = tested on: A549; assay: Growth inhibition of human A549/ATCC cells assessed as cell growth at 10^-5 M after 48 hrs by sulforhodamine B assay; format: functional; settings: A549, 48 h, read-out: Activity; in short: as §1
[22] = tested on: SNB-75; assay: Growth inhibition of human SNB75 cells after 48 hrs by sulforhodamine B assay; format: functional; settings: SNB-75, 48 h; for CC50: read-out: LC50 (the source's name); in short: as §2
[23] = tested on: COLO 205; assay: Growth inhibition of human COLO205 cells assessed as cell growth at 10^-5 M after 48 hrs by sulforhodamine B assay; format: functional; settings: COLO 205, 48 h, read-out: Activity; in short: as §1
[24] = tested on: SF-295; assay: Growth inhibition of human SF295 cells after 48 hrs by sulforhodamine B assay; format: functional; settings: SF-295, 48 h; in short: as §4

What does the source list for `COc1cc(/C=C/C(=O)c2ccc(NC(=O)CN3CCN(c4cc5c(cc4F)c(=O)c(C(=O)O)cn5C4CC4)CC3)cc2)cc(OC)c1OC`?
growth at 10 µM [1]: -67.8%; GI50 [2]: 2.4 µM; LC50 (concentration killing 50% of the cells present at time zero) [2]: > 100 µM; TGI [2]: > 100 µM; GI50 [3]: 0.23 µM; TGI [3]: 0.63 µM; CC50 [3]: 9.13 µM; growth at 10 µM [4]: -43.8%; growth at 10 µM [5]: -1.19%; GI50 [6]: 0.45 µM; TGI [6]: 7.09 µM; CC50 [6]: > 100 µM; GI50 [7]: 1.1 µM; TGI [7]: 17 µM; CC50 [7]: 98.2 µM; GI50 [8]: 0.67 µM; LC50 (concentration killing 50% of starting cells) [8]: > 100 µM; TGI [8]: > 100 µM; growth at 10 µM [9]: -65.1%; GI50 [10]: 0.56 µM; TGI [10]: 2.91 µM; CC50 [10]: 14.2 µM; growth at 10 µM [11]: -1.75%; GI50 [12]: 0.34 µM; TGI [12]: 26.7 µM; CC50 [12]: > 100 µM; GI50 [13]: 2.78 µM; LC50 [13]: > 100 µM; TGI [13]: > 100 µM; growth at 10 µM [14]: -20%; growth at 10 µM [15]: -33.7%; solubility [16]: 2.13 µg/mL (≈ 3.11 µM); growth at 10 µM [17]: 10.8%; GI50 [18]: 53.8 µM; TGI [18]: > 100 µM; CC50 [18]: > 100 µM; growth at 10 µM [19]: -1.1%; growth at 10 µM [20]: 6.38%; growth at 10 µM [21]: -19.2%; GI50 [22]: 5.75 µM; TGI [22]: > 100 µM; CC50 [22]: > 100 µM; growth at 10 µM [23]: -12.8%; GI50 [24]: 0.53 µM; LC50 (concentration giving 50% net cell kill) [24]: 53.1 µM; TGI [24]: 3.13 µM

With `O=C(CN1CCN(c2cc3c(cc2F)c(=O)c(C(=O)O)cn3C2CC2)CC1)Nc1ccc(C(=O)/C=C/c2ccccc2)cc1` as the compound, how does the growth at 10 µM [1] read?
The growth at 10 µM was 23.2%.

What about the GI50 [2] of the same compound?
Its GI50 is 6.66 µM.

And the LC50 (concentration killing 50% of the cells present at time zero) [2]?
Its LC50 (concentration killing 50% of the cells present at time zero) is over 100 µM.

What about the TGI [2] of the same compound?
The TGI was over 100 µM.

And the GI50 [3]?
Its GI50 is 2.99 µM.

What about the TGI [3] of the same compound?
The TGI was 10.3 µM.

What about the CC50 [3] of the same compound?
The CC50 was over 100 µM.

What about the growth at 10 µM [4] of the same compound?
The growth at 10 µM was 57.7%.

And the growth at 10 µM [5]?
The growth at 10 µM was 42.9%.

What about the GI50 [6] of the same compound?
Its GI50 is 3.3 µM.

What about the TGI [6] of the same compound?
Its TGI is 31.9 µM.

What about the CC50 [6] of the same compound?
The CC50 was over 100 µM.

What about the GI50 [7] of the same compound?
Its GI50 is 18.8 µM.

What about the TGI [7] of the same compound?
The TGI was over 100 µM.

What about the CC50 [7] of the same compound?
The CC50 was over 100 µM.

And the GI50 [8]?
Its GI50 is 3.74 µM.

What about the LC50 (concentration killing 50% of starting cells) [8] of the same compound?
Its LC50 (concentration killing 50% of starting cells) is over 100 µM.

And the TGI [8]?
The TGI was over 100 µM.

What about the growth at 10 µM [9] of the same compound?
The growth at 10 µM was 25.3%.

And the GI50 [10]?
The GI50 was 2.48 µM.

And the TGI [10]?
Its TGI is 14.3 µM.

And the CC50 [10]?
The CC50 was over 100 µM.

What about the growth at 10 µM [11] of the same compound?
The growth at 10 µM was 14.9%.

And the GI50 [12]?
Its GI50 is 3.07 µM.

What about the TGI [12] of the same compound?
Its TGI is over 100 µM.

What about the CC50 [12] of the same compound?
Its CC50 is over 100 µM.

And the GI50 [13]?
Its GI50 is 3.05 µM.

And the LC50 [13]?
Its LC50 is over 100 µM.

What about the TGI [13] of the same compound?
The TGI was over 100 µM.

And the growth at 10 µM [14]?
Its growth at 10 µM is 7.12%.

And the growth at 10 µM [15]?
The growth at 10 µM was 40.9%.

What about the solubility [16] of the same compound?
Its solubility is 2.73 µg/mL (≈ 4.59 µM).

What about the growth at 10 µM [17] of the same compound?
The growth at 10 µM was 40%.

And the GI50 [18]?
The GI50 was 4.99 µM.

What about the TGI [18] of the same compound?
The TGI was over 100 µM.

And the CC50 [18]?
The CC50 was over 100 µM.

What about the growth at 10 µM [19] of the same compound?
Its growth at 10 µM is 19%.

And the growth at 10 µM [20]?
Its growth at 10 µM is 41%.

What about the growth at 10 µM [21] of the same compound?
Its growth at 10 µM is 4.12%.

What about the GI50 [22] of the same compound?
The GI50 was 3.22 µM.

What about the TGI [22] of the same compound?
Its TGI is over 100 µM.

What about the CC50 [22] of the same compound?
The CC50 was over 100 µM.

What about the growth at 10 µM [23] of the same compound?
The growth at 10 µM was 108%.

What about the GI50 [24] of the same compound?
The GI50 was 2.11 µM.

And the LC50 (concentration giving 50% net cell kill) [24]?
The LC50 (concentration giving 50% net cell kill) was over 100 µM.

What about the TGI [24] of the same compound?
Its TGI is 6.25 µM.
